Screening results as filed in PubChem.
The list is not random: actives were taken first. Their share in the collection is about 1.9%.
aDG glyco up = increases alpha dystroglycan glycosylation; Pro5-aDG cells, alpha-DG glycosylation AlphaScreen (IIH6); 0% Pro5, 100% B10-LARGE cell signal; activation, % at 10 µM; 360,000 compounds, 0.22% hits; AID 624168;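 active = activation of at least 8% versus controls, or a plate z-score of at least 8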;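 also: Pro5 are CHO cells carrying HIG-tagged alpha-DG that lacks glycosylation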
MsrA inh = inhibitors of bovine MsrA | purified bovine MsrA, absorbance read-out | inhibition, % at 15.5 µM | 360,000 compounds, 0.75% hits; in the data active = inhibition above about 4.5%;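 also: 0% = vehicle wells with enzyme and 100% = reference inhibitor wells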
UCH37 DUB inh = human UCH37 deubiquitinating enzyme inhibition. Q9Y5K5. purified proteasome/UCH37, Ub-AMC cleavage fluorescence. inhibition, % (concentration not given with the values). 330,000 compounds, 0.33% hits. AID 588478;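 active = mean inhibition over replicate wells above about 20%, limit read from the data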;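 also: 0% = compound-free wells with enzyme and 100% = wells lacking proteasome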
Target sequence (Q9Y5K5 whole entry, looked up): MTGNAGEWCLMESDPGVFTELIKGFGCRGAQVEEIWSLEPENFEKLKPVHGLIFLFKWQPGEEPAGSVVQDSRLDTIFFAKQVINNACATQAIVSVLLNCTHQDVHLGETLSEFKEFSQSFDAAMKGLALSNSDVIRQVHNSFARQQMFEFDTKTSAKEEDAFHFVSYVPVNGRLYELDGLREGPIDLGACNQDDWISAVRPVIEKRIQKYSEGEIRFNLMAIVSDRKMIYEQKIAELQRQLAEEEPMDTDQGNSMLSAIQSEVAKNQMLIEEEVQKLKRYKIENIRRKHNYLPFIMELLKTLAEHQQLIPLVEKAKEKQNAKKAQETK
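system = Proteasome-associated human UCH37 deubiquitinase | amount = 0.15 nM proteasome as dispensed | medium = pH 7.4 Tris-HCl (50 mM) with ovalbumin, ATP-MgCl2, DTT | incubation = 30 min preincubation with enzyme, 25 min cleavage at room temperature | detection = AMC fluorescence 355/460 nm | read-out basis = percent inhibition | controls = no-proteasome and no-compound wells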
Glyco luc inh = N-linked glycosylation inhibition; D54 ERlucT glycosylation luciferase reporter, 24 h; percent of 100 nM tunicamycin response; reporter increase, % at 12.5 µM; 360,000 compounds, 0.23% hits;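 active = mean luciferase reporter signal, scaled so untreated is 0 and the glycosylation-blocking control 100, at or above a set limit in every replicate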;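 also: luciferase carries N-glycosylation sites so blocking glycosylation raises the light; 0% = median of neutral control wells and 100% = median of 100 nM tunicamycin wells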
bovine MsrA act = activators of bovine methionine sulfoxide reductase A; activation, % at 10.6 µM; purified bovine MsrA, absorbance read-out; 360,000 compounds, 0.3% hits; in the data active = activation above about 7.5%;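 also: 0% = vehicle and 100% = reference activator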
Vif inh = inhibitors of HIV Vif | AID 602346 | HEK293T cells, Vif self-association by quenched fluorescence, imaging, 24 h | 340,000 compounds, 0.35% hits | inhibition, % at 7.49 µM; in the data active = inhibition above about 50%, passing the limit was not always enough
* marks the source's active call; other numbers are inactive results; ? = inconclusive; . = not tested or not shown.

SMILES | aDG glyco up | MsrA inh | UCH37 DUB inh | Glyco luc inh | bovine MsrA act | Vif inh
COc1ccc(C=NNC(N)=S)cc1OC(=O)c1cccc2ccccc12 | . | . | 3 | . | . | .
COc1cc(C(=O)NCCc2cn3ccc(C)cc3n2)cc(OC)c1OC | 0 | 0 | 1 | 2 | -14 | 96*
COc1ccc(N2CCc3c(C)nc4c(OC)cc(OC)cc4c32)cc1 | 0 | 0 | -6 | ? | -10 | -12
Cc1ccc(-c2cc3nc(-c4ccccc4)cc(NCCCO)n3n2)cc1 | 0 | 3 | . | 4 | -3 | 7
COc1cc2c(cc1OC)C1CC(=NO)C(CC(C)C)CN1CC2 (stereo unspecified) | . | . | 0 | . | . | .
N#Cc1ccc(Nc2nc(NCc3ccccc3)nc3ccsc23)cc1 | 0 | 1 | . | -11 | -2 | -7
COc1cccc(C=NNC(=O)C(=O)NCc2cccnc2)c1 | . | . | 7 | . | . | .
O=[N+]([O-])c1ccc(O)c(C=Nc2cccc3ccccc23)c1 | 0 | 2 | -73 | 7 | 0 | -5
O=C(Nc1ccc(N2CCN(C(=O)c3ccc(Cl)cc3)CC2)cc1)c1ccc2c(c1)OCCO2 | 4.0* | 0 | -2 | -13 | -8 | -19
Cn1cccc1C=NNC(=O)C(O)c1ccccc1 (stereo unspecified) | . | . | 8 | . | . | .
Cn1c(=N)n(CC(=O)c2ccc(Cl)c(Cl)c2)c2ccccc21 | 7.4* | 2 | . | -18 | -3 | -19
CCN1C(=O)NC(c2ccccc2)C1=O (stereo unspecified) | 0 | 1 | 0 | 1 | -12 | 81*
CN1CCN(C(c2ccc(Br)cc2)c2cc(Cl)c3cccnc3c2O)CC1 (stereo unspecified) | 0 | 1 | . | 37* | 0 | 20
Cc1cc(C)n(CC(=O)NN=Cc2ccc([N+](=O)[O-])s2)n1 | . | . | 13 | . | . | .
CCOc1c(C(N)=O)c(-c2ccccc2)c2c(=O)[nH]c3ccccc3n12 | 0 | 0 | -22 | 1 | 1 | 32*
Cc1ccccc1S(=O)(=O)Nc1nc2ccccc2nc1NCCO | 0 | 2 | -7 | 3 | -8 | 52*
CC(Cc1ccccc1)=NNC(=O)C1CCCCC1 | . | . | 3 | . | . | .
COc1ccc(C(=O)CSC#N)cc1OC | -1 | 2 | 16 | 26* | -2 | -3
Cc1cc(N/N=C/c2ccc([N+](=O)[O-])o2)nc2ccccc12 | 8.2* | 1 | . | ? | -4 | -1
CCN(CC)c1ccc(SS(=O)(=O)O)cc1 | 0 | 3 | 10 | 4 | -1 | -5
S=c1[nH]c2ccc(Cl)cc2[nH]1 | 0 | -1 | 3 | 0 | -2 | 5
O=[N+]([O-])c1cc(C=NN2CCCCC2)ccc1Cl | . | . | 2 | . | . | .
Cc1ccc(-c2nnc(SCC(=O)NN=Cc3ccccc3C(=O)O)n2C2CCCCC2)cc1 | . | . | 0 | . | . | .
CN(C)c1ccc(C=NNC(=O)c2ccc(Cn3cc(Cl)cn3)cc2)cc1 | . | . | -29 | . | . | .
Nc1nnnn1N=Cc1ccco1 | . | . | 4 | . | . | .
SMILES | aDG glyco up | MsrA inh | UCH37 DUB inh | Glyco luc inh | bovine MsrA act | Vif inh
Cc1cc2c(=Cc3ccc(N(C)C)cc3)c3ccccc3n2[n+]1C | 2 | 1 | . | 66* | 4 | -24
Fc1ccccc1SCc1nnc(-c2ccccc2Br)o1 | 0 | 1 | 32* | -17 | -1 | 10
Cc1ccc(C=NNC(=O)c2nnn(-c3nonc3N)c2CN(C)C2CCCCC2)cc1 | . | . | -2 | . | . | .
COc1ccc(C=CC(=O)c2c(OC)cc(OC)c(OC)c2O)cc1 | 0 | 2 | 5 | 29* | -3 | 5
COCCN(C(=O)Cc1cccs1)C(C(=O)NCc1ccc(OC)cc1)c1ccc(C)cc1 (stereo unspecified) | 0 | 3 | 1 | -2 | 0 | 112*
Cc1nnc(C)n1N=Cc1ccccn1 | . | . | 0 | . | . | .
O=C(CON=Cc1c(Cl)cccc1Cl)NNC(=O)c1ccc(Cl)cc1 | . | . | 3 | . | . | .
OC(Cc1ccncc1)(c1ccccc1)c1ccccc1 | 0 | -1 | 25* | 4 | 2 | -1
CSc1nc2nccc(/C=C\c3ccccc3)n2n1 | 2 | 4.9* | 2 | 8 | -3 | -2
COc1ccc([C@H]2CC(=O)C=C(c3c(OC)cccc3OC)C2)cc1 | 0 | 1 | 2 | 29* | -3 | .
COc1ccc2cc(CCNS(=O)(=O)c3ccc(NC(C)=O)cc3)c(=O)[nH]c2c1 | 0 | 3 | -21 | 0 | -5 | 57*
O=C(Nc1ccccc1)C1=C[C@@H](C2CCCCC2)C[C@@H](OCCCCO)O1 | 0 | -1 | 0 | -8 | 1 | 69*
O=C1[C@@H]2Cc3c([nH]c4ccccc34)C(c3ccc([N+](=O)[O-])cc3)N2C(=O)CN1C1CC1 (stereo partly specified) | 0 | 2 | 3 | 43* | -3 | -6
CCCCCCC(=O)N(O)C1CC(=O)N(c2ccc(Cl)cc2)C1=O (stereo unspecified) | 0 | 0 | -2 | 61* | -10 | -1
Cc1cc(C(=O)Nc2c(C)cccc2C)n(-c2ccccc2)n1 | 0 | 0 | 2 | 3 | 3 | -1
CC(C(=O)NCCN1C(=O)S/C(=C\c2cccnc2)C1=O)N1C(=O)c2ccccc2C1=O (stereo unspecified) | 0 | 4.6* | 7 | 1 | -11 | 1
CCOC(=O)NN=C(C)/C=C/c1ccccc1 | . | . | 9 | . | . | .
Cc1ccc(NC(=O)COC(=O)Cc2c[nH]c3ccccc23)cc1C | 0 | 1 | 4 | 1 | -13 | ?
Cc1oc2c(CN(C)C)c(O)ccc2c(=O)c1-c1cscn1 | 0 | 4.8* | -242 | 3 | -5 | 2
CC(O)CN=c1cc(-c2ccccc2)oc2ccc(Cl)cc12 (stereo unspecified) | 0 | 3 | 2 | 29* | 0 | -9
COc1ccc2cc(C=NNC(=O)CN(c3ccccc3)S(=O)(=O)c3ccccc3)c(Cl)nc2c1 | . | . | -367 | . | . | .
COCCn1c(C)cc(C=NNC(=O)c2cc3ccccc3cc2O)c1C | . | . | 0 | . | . | .
CC1=CCC(C(=O)O)(C(=O)NN=Cc2cccnc2)C(c2ccccc2)C1 (stereo unspecified) | . | . | 1 | . | . | .
COc1ccccc1NC(=O)c1ccccc1NC(=O)c1ccccn1 | 0 | 0 | -11 | -1 | -5 | 51*
CCCCCc1ccc(-c2cn(CN3C(=O)c4ccccc4C3=O)nn2)cc1 | 0 | -1 | 5 | 4 | -14 | 65*
CN(Cc1cccs1)c1ncnc2sccc12 | 2 | 1 | 3 | -4 | -2 | -13
Nc1nnc(CC(=O)N/N=C/c2ccc(-c3ccc(F)cc3)o2)s1 | 0 | 6.1* | . | 1 | -3 | -3
COc1ccc(C(=O)CSc2nn3c(=O)c(C(C)(C)C)nnc3s2)cc1 | 0 | 1 | 3 | 34* | -2 | -3
Cn1c(=O)c2nc(NCc3ccccc3)cnc2n(C)c1=O | 0 | 0 | -133 | 2 | -5 | -4
CC(=NNC(N)=O)c1ccc(Cl)cc1 | . | . | -4 | . | . | .
